Laboratory results from ChEMBL document CHEMBL1687720 (Antimicrob Agents Chemother, 2009).

Columns and labels:
Plasmodium berghei = assay: Antimalarial activity against Plasmodium berghei infected in mouse assessed as reduction in parasite load at 10 mg/kg for 4 days treated postinfection measured on day 4; format: functional; set-up: scale not given: the % may be the effect or the level left
Method in brief: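 Murine Plasmodium berghei infection model. Compound given subcutaneously at 10 mg/kg for 4 days after infection, 13 treated mice and 13 controls. Parasitemia is compared with untreated controls, with significance by Fisher's exact test.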

[1] = biological target: T1, Glutathione reductase, mitochondrial (Homo sapiens) (UniProt P00390); assay: Inhibition of glutathione reductase in human A549 cells assessed as enzyme activity at 166 µM after 24 hrs relative to untreated control; set-up: scale not given: the % may be the effect or the level left
T1 sequence (whole entry): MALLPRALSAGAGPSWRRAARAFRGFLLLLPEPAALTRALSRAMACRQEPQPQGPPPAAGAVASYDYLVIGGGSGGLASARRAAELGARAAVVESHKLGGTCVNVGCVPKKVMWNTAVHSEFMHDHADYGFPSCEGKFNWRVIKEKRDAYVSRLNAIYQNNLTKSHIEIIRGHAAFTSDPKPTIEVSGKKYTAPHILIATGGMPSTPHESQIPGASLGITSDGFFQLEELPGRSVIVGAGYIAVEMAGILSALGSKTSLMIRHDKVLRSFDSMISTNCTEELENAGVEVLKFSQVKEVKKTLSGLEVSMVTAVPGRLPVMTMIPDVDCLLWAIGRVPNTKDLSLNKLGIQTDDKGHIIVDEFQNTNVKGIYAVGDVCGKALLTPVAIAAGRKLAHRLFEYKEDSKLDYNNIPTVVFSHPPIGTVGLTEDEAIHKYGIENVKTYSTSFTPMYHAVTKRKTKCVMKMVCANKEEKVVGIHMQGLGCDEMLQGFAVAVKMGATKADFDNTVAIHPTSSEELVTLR

| SMILES | Activity (Plasmodium berghei) [%] | Activity [1] [%] |
| --- | --- | --- |
| O=c1oc2c(O)c(O)c(O)c3c(=O)oc4c(O)c(O)c(O)c1c4c23 [CORULEOELLAGIC ACID] | 84 | – |
| O=c1oc2c(O)c(O)cc3c(=O)oc4c(O)c(O)cc1c4c23 [ELLAGIC ACID] | – | 87 |
